Reference: ChEMBL document CHEMBL1154061, “Synthesis and in vitro antibacterial activity of 7-(4-alkoxyimino-3-amino-3-methylpiperidin-1-yl)fluoroquinolone derivatives” (Eur J Med Chem, 2009)
In brackets after ≈: the same amount, converted by molar mass.

What was measured:
[1] = system: Staphylococcus aureus; test: Antibacterial activity against Staphylococcus aureus ATCC 29213 after 18 to 24 hrs by twofold serial dilution method; format: functional
In short: (§1)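 Agar media, standard twofold serial dilution (NCCLS M100-S11 basis). Plates incubated at 35 °C for 18–24 h. MIC taken as the lowest compound concentration giving complete inhibition of visible bacterial growth.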

[2] = system: Staphylococcus aureus; test: Antibacterial activity against methicillin-resistant Staphylococcus aureus 05-3 after 18 to 24 hrs by twofold serial dilution method; format: functional
In short: (§2)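 Agar twofold serial dilution MIC. Plates incubated at 35 °C for 18–24 h. MIC taken as the lowest compound concentration giving complete inhibition of visible bacterial growth.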

[3] = system: Staphylococcus epidermidis; test: Antibacterial activity against Staphylococcus epidermidis ATCC 12228 after 18 to 24 hrs by twofold serial dilution method; format: functional; in short: as §1
[4] = system: Staphylococcus epidermidis; test: Antibacterial activity against methicillin-resistant Staphylococcus epidermidis 05-1 after 18 to 24 hrs by twofold serial dilution method; format: functional; in short: as §2
[5] = system: Streptococcus pneumoniae; test: Antibacterial activity against Streptococcus pneumoniae 97100 after 18 to 24 hrs by twofold serial dilution method; format: functional; in short: as §1
[6] = system: Streptococcus pyogenes; test: Antibacterial activity against Streptococcus pyogenes 9619 after 18 to 24 hrs by twofold serial dilution method; format: functional; in short: as §1
[7] = system: Enterococcus faecalis; test: Antibacterial activity against Enterococcus faecalis ATCC 29212 after 18 to 24 hrs by twofold serial dilution method; format: functional; in short: as §1
[8] = system: Escherichia coli; test: Antibacterial activity against Escherichia coli 26 after 18 to 24 hrs by twofold serial dilution method; format: functional; in short: as §1
[9] = system: Klebsiella pneumoniae; test: Antibacterial activity against Klebsiella pneumoniae 7 after 18 to 24 hrs by twofold serial dilution method; format: functional; in short: as §1
[10] = system: Pseudomonas aeruginosa; test: Antibacterial activity against Pseudomonas aeruginosa 17 after 18 to 24 hrs by twofold serial dilution method; format: functional; in short: as §1
[11] = system: Shigella sonnei; test: Antibacterial activity against Shigella sonnei 51592 after 18 to 24 hrs by twofold serial dilution method; format: functional; in short: as §1
[12] = system: Enterobacter cloacae; test: Antibacterial activity against Enterobacter cloacae 45301 after 18 to 24 hrs by twofold serial dilution method; format: functional; in short: as §1
[13] = Cytotoxicity against african green monkey Vero cells assessed as cell viability after 72 hrs by MTT assay; format: cell-based; settings: chlorocebus sabaeus

Compound | MIC [1] [µg/mL] | MIC [2] [µg/mL] | MIC [3] [µg/mL] | MIC [4] [µg/mL] | MIC [5] [µg/mL] | MIC [6] [µg/mL] | MIC [7] [µg/mL] | MIC [8] [µg/mL] | MIC [9] [µg/mL] | MIC [10] [µg/mL] | MIC [11] [µg/mL] | MIC [12] [µg/mL] | CC50 at 72 h [13] [µM]
CCO/N=C1/CCN(c2c(F)cc3c(=O)c(C(=O)O)cn(CCF)c3c2F)CC1(C)N (centres undefined) | 2 (≈ 4.54 µM) | > 128 | 2 (≈ 4.54 µM) | > 128 | 16 (≈ 36.3 µM) | 32 (≈ 72.7 µM) | 16 (≈ 36.3 µM) | 8 (≈ 18.2 µM) | 4 (≈ 9.08 µM) | 128 (≈ 291 µM) | 16 (≈ 36.3 µM) | 16 (≈ 36.3 µM) | 243
CO/N=C1/CCN(c2c(F)cc3c(=O)c(C(=O)O)cn(CCF)c3c2F)CC1(C)N (centres undefined) | 1 (≈ 2.35 µM) | > 128 | 1 (≈ 2.35 µM) | > 128 | 16 (≈ 37.5 µM) | 16 (≈ 37.5 µM) | 8 (≈ 18.8 µM) | 4 (≈ 9.38 µM) | 4 (≈ 9.38 µM) | 32 (≈ 75 µM) | 8 (≈ 18.8 µM) | 8 (≈ 18.8 µM) | 626
CO/N=C1\CN(c2nc3c(cc2F)c(=O)c(C(=O)O)cn3C2CC2)CC1CN (centres undefined) [GEMIFLOXACIN] | < 0.03 | 4 (≈ 10.3 µM) | < 0.03 | 2 (≈ 5.14 µM) | 2 (≈ 5.14 µM) | 2 (≈ 5.14 µM) | 0.06 (≈ 0.154 µM) | 0.06 (≈ 0.154 µM) | 0.5 (≈ 1.28 µM) | 0.125 (≈ 0.321 µM) | 0.06 (≈ 0.154 µM) | 0.06 (≈ 0.154 µM) | 
CCO/N=C1/CCN(c2nc3c(cc2F)c(=O)c(C(=O)O)cn3-c2ccc(F)cc2F)CC1(C)N (centres undefined) | 1 (≈ 2.04 µM) | 128 (≈ 262 µM) | 1 (≈ 2.04 µM) | > 128 | 16 (≈ 32.7 µM) | 128 (≈ 262 µM) | 4 (≈ 8.17 µM) | 8 (≈ 16.3 µM) | 8 (≈ 16.3 µM) | 64 (≈ 131 µM) | 16 (≈ 32.7 µM) | 16 (≈ 32.7 µM) | 31.4
CO/N=C1/CCN(c2nc3c(cc2F)c(=O)c(C(=O)O)cn3-c2ccc(F)cc2F)CC1(C)N (centres undefined) | 1 (≈ 2.1 µM) | > 128 | 2 (≈ 4.21 µM) | > 128 | 8 (≈ 16.8 µM) | > 128 | 8 (≈ 16.8 µM) | 8 (≈ 16.8 µM) | 8 (≈ 16.8 µM) | 32 (≈ 67.3 µM) | 8 (≈ 16.8 µM) | 16 (≈ 33.7 µM) | 259
C[C@H]1COc2c(N3CCN(C)CC3)c(F)cc3c(=O)c(C(=O)O)cn1c23.C[C@H]1COc2c(N3CCN(C)CC3)c(F)cc3c(=O)c(C(=O)O)cn1c23.O [LEVOFLOXACIN] | 0.25 | 32 | 0.5 | 32 |  | 4 | 1 |  |  | 0.5 | 1 | 0.125 | > 1000
